Published values pooled from the literature.
Lines come from different studies, so protocols differ.
Target: Phosphatidylinositol 4,5-bisphosphate 3-kinase catalytic subunit gamma isoform (PIK3CG, Homo sapiens, UniProt P48736)

SMILES | test | setting | measurement | value
COc1ccc2oc(-c3ccc4nc(N)oc4c3)c/c(=N\c3ccccc3NC(=O)CCN)c2c1 | enzyme activity, inhibitor | 1 µM | remaining activity | 98%
CO[C@@H]1[C@H](N(C)C(=O)c2ccccc2)C[C@H]2O[C@]1(C)n1c3ccccc3c3c4c(c5c6ccccc6n2c5c31)C(=O)NC4 | enzyme activity, inhibitor | 1 µM | inhibition | 34%
COc1ccc2[nH]c3c4[nH]c5ccc(OC)cc5c4c4c(c3c2c1)C(=O)NC4=O | binding | 1 µM | remaining binding | 87%
CCCCC(=O)Nc1ccc(-c2ccc3ncn(CCC)c(=O)c3c2)cn1 | binding, competition with immobilised ligand | 0.5 µM | remaining binding | 100%
CC#CC(=O)N1CCC[C@H]1c1nc(-c2ccc(C(=O)Nc3ccccn3)cc2)c2c(N)nccn12 | enzyme activity, inhibitor | 1 µM | inhibition | 0%
N#Cc1ccc(NC(=O)Nc2ccccc2)cc1 | cell-free assay, competition with immobilised ligand | 25 µM | remaining binding | 77%
C#Cc1cnc(Nc2ccnc(CO)c2)nc1Nc1ccccc1S(C)(=O)=NC#N (stereo not shown) | cell-free assay | 1 µM | remaining signal | 15%
C1=C/COCc2cc(ccc2OCCN2CCCC2)Nc2nccc(n2)-c2cccc(c2)COC/1 | binding | 0.1 µM | remaining binding | 4.3%
C[C@H]1CC[C@H](n2c3cnccc3c3cnc(Nc4ccc5c(n4)CCN(C(=O)CO)C5)nc32)CC1 | cell-free assay | 1 µM | remaining signal | 47%
Cc1nc(NC(=O)N2CCC[C@H]2C(N)=O)sc1-c1ccnc(C(C)(C)C(F)(F)F)c1 | enzyme activity, inhibitor, ADP detection | 10 µM | inhibition | 73.3%
